Results on eight compounds are retold here after article PMC4857052 (Molecular pharmacology, 2012).

Series [1] concerns 5FOARes T. b. brucei. In words: Alamar blue drug sensitivity assay, 5FOARes. Format: cell-based, Trypanosoma brucei brucei. The essentials: (§1)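 Bloodstream-form T. b. brucei s427 grown in HMI-9 with 10% FBS at 37°C under 5% CO2. Resistant lines were made by months of stepwise-increasing exposure to the analog, then cloned by limiting dilution. Viability was read by resazurin (Alamar blue) reduction. Thymidine rescue was tested by adding 100 μM thymidine.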
In general terms: The colour change of resazurin is a common sign of viable cells or microbes.

For series [2], the system named is variant surface glycoprotein. As to the kind of experiment: Effect on glycosylation / variant surface glycoprotein content. It counts as cell-based, Trypanosoma brucei brucei. The settings on record: 100 μM.
The subject of series [3] is T. b. brucei bloodstream forms strain 427 WT. In words: Alamar blue drug sensitivity assay, wild-type. It counts as cell-based, Trypanosoma brucei brucei. The note with it: for EC50: Trypanosoma brucei. The essentials: as §1
In series [4] the test system is DNA of T. brucei bloodstream forms. In words: Incorporation into DNA. It counts as cell-based, Trypanosoma brucei brucei. The note with it: 100 μM, 12 hours; natural deoxynucleotides 500-5000-fold above detection limit. The essentials: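 Bloodstream forms were exposed to 100 μM test compound for 12 h (37°C, 5% CO2), with untreated parallel controls. DNA was extracted by SDS/RNase A lysis overnight at 37°C and phenol/chloroform, then digested with 1000 units exonuclease III at 37°C for 48 h. The digest was mixed 1:3 with acetonitrile, centrifuged, and the supernatant analysed by HILIC–high-resolution LC-MS.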

Series [5] concerns 5FURes T. b. brucei. In words: Alamar blue drug sensitivity assay, 5FURes. It counts as cell-based, Trypanosoma brucei brucei. In short, it runs like this:
as §1

Series [6] concerns 5F-2′dURes cells. As to the kind of experiment: Metabolomic analysis of treated 5F-2′dURes cells. It counts as cell-based, Trypanosoma brucei brucei. The note with it: 100 μM, 8 hours.
Series [7] has as its system 5F-2′dURes T. b. brucei. As to the kind of experiment: Alamar blue drug sensitivity assay, 5F-2′dURes. It counts as cell-based, Trypanosoma brucei brucei. In short, it runs like this: as §1
Series [8] concerns the target TbU1. The note with it: procyclic forms (PCF), ref De Koning and Jarvis (1998), Papageorgiou et al. (2005), Gudin et al. (2006), cited from earlier work; for Ki, U1 / Ki: NE = no effect on uptake at concentration indicated; for Ki: read-out: Ki, U1.
The subject of series [9] is TbT1 (P1-type nucleoside transporter). As to the kind of experiment: [3H]-thymidine transport in bloodstream forms. Format: cell-based, Trypanosoma brucei brucei. The note with it: for effect on [3H]-thymidine transport (in words): bloodstream forms.
In series [10] the target is TbU2. The note with it: read-out: Ki, U2; procyclic forms (PCF); ref De Koning and Jarvis (1998), Papageorgiou et al. (2005), Gudin et al. (2006); cited from earlier work.
Series [11] has as its system P1-type nucleoside transporter. In words: [3H]-inosine uptake in bloodstream forms. It counts as cell-based, Trypanosoma brucei brucei. The essentials: (§2)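 Log-phase cells were washed into HEPES/bicarbonate glucose buffer (pH 7.3) at 1 × 10^8/ml and mixed with an equal volume of [3H]-permeant, with or without unlabeled competitor, at ambient temperature. Uptake was stopped with ice-cold buffer containing saturating unlabeled permeant, then cells were spun through oil. Counts were corrected for nonspecific binding and Km, Vmax and Ki obtained by curve fitting. Runs were in triplicate. Thymidine: 10 μM label, 15 min. Orotic acid: 10 min.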

The test system of series [12] is 5-FOARes trypanosomes. As to the kind of experiment: [3H]-orotic acid uptake, 5-FOARes versus wild-type. It counts as cell-based, Trypanosoma brucei brucei. The settings on record: over 10 min; two experiments. In short, it runs like this:
as §2

In series [13] the test system is T. b. brucei bloodstream forms. In words: [3H]-orotic acid uptake, wild-type bloodstream forms. It counts as cell-based, Trypanosoma brucei brucei.
Series [14] concerns 5F-2′dURes trypanosomes. In words: [3H]-thymidine uptake in 5F-2′dURes. Format: cell-based, Trypanosoma brucei brucei. The essentials: as §2
Series [15] relates to s427WT T. b. brucei bloodstream forms. In words: Kinetic parameters of pyrimidine transport in wild-type bloodstream forms. It counts as cell-based, Trypanosoma brucei brucei. The settings on record: [3H]-permeant; strain s427WT. The essentials:
as §2

For series [16], the system named is T. b. brucei bloodstream forms. As to the kind of experiment: Uptake of other radiolabeled pyrimidines by wild-type bloodstream forms. It counts as cell-based, Trypanosoma brucei brucei. The note with it: over 15 min; 2.5 μM [3H]-2′-deoxycytidine, 0.25 μM [3H]-cytosine, 1 μM [3H]-thymine.
In series [17] the target is TbU3. As to the kind of experiment: [3H]-uridine transport in bloodstream forms. The settings on record: 2.5 μM [3H]-uridine. Format: cell-based, Trypanosoma brucei brucei.
Series [18] concerns TbU3 uracil transporter. In words: [3H]-uracil transport in bloodstream forms. Format: cell-based, Trypanosoma brucei brucei. The note with it: for Km: read-out: Km, U3, bloodstream forms (BSF), Km of the permeant itself.
Series [19] concerns 5-FURes T. b. brucei. In words: Pyrimidine transport in 5-FURes bloodstream forms. It counts as cell-based, Trypanosoma brucei brucei.
[20] abbreviates: resistance factor: IC50(resistant clone)/IC50(WT).

Several values for one entry are separate records, joined by “and”; a condition that tells them apart may be missing. Equal values may be shown once. Read-outs that look alike come from different tables or passages of the source.

Broadly, the EC50 is the concentration needed to bring the measured effect to its halfway point. In the case of `O=c1[nH]c(=O)n([C@H]2C[C@H](O)[C@@H](CO)O2)cc1F` [5Fl-2’-dUrd, 5-fluoro-2′-deoxyuridine], the 50% effective concentration (EC50) in [1] (Trypanosoma brucei, read-out: EC50, 5FOARes, Mean) worked out at 31 µM; in [3] (read-out: EC50, WT, Mean, Alamar blue assay, wild-type sensitive control strain), 5.2 µM; in series [3] (wild-type, thymidine-free HMI-9 with 100 μM thymidine added) it was 18.6 ± 3 µM; in [3] (wild-type, thymidine-free version of HMI-9), 0.77 ± 0.3 µM; in [5] (Trypanosoma brucei, read-out: EC50, 5FURes, Mean), 3.2 µM; in series [7] (Trypanosoma brucei, read-out: EC50, 5F-2′dURes, Mean), 4300 µM. For the same compound, the “RF, 5FOARes” value in [1] (setting [20]) came out at 5.9. Moreover, the “changes in variant surface glycoprotein content” value in [2] is recorded as “no detectable changes”. Moreover, the entries for the “reduction of sensitivity by addition of 100 μM thymidine” value in [3] (wild-type) and in [7] (5F-2′dURes cells) were 24 fold and over 600 fold, respectively. Besides, the “5F-dUMP in DNA digest” value in series [4] was “No 5F-dUMP was detected”. Further, the “RF, 5FURes” value in series [5] (setting [20]) came to 0.61. In addition, the “increase in dUMP in treated 5F-2′dURes cells relative to untreated wild-type cells” value in series [6] is “two-fold”. Further, in [7] (setting [20]), the “RF, 5F-2′dURes” value worked out at 825.
For orientation: Ki means a measure of affinity in units of concentration, obtained from inhibition or displacement. Regarding `Nc1ccn([C@@H]2O[C@H](CO)[C@@H](O)[C@H]2O)c(=O)n1` [Cytidine], in series [8], the “Ki, U1” value is reported as “NE, 1000”. The “effect on [3H]-thymidine transport (in words)” value (“effect” for short) in [9] is recorded as “little or no effect”. For the same compound, in series [10], the inhibitory constant (Ki) is 0.057 ± 0.019 µM.
In general, Km refers to the concentration of substrate that gives half-maximal velocity. Turning to `O=c1[nH]cnc2c1ncn2[C@@H]1O[C@H](CO)[C@@H](O)[C@H]1O` [Inosine], the “Ki, U1” value in series [8] is listed as “NE, 1000”. Besides, in series [11] (read-out: Km of inosine uptake, n = 3), the Michaelis constant (Km) worked out at 0.89 ± 0.15 µM.
In the case of `O=C(O)c1cc(=O)[nH]c(=O)[nH]1` [Orotic acid], the “reduction of [3H]-orotic acid uptake in 5-FOARes relative to wild-type” value in series [12] is 68.1% and 62.8%. The “effect” value in [9] is listed as “little or no effect”. Moreover, the “uptake rate as fraction of the transport rate of [3H]-uracil and [3H]-5-FU” value in series [13] is at most 1%.
Consider `Cc1cn([C@H]2C[C@H](O)[C@@H](CO)O2)c(=O)[nH]c1=O` [Thymidine], for which the “Ki, U1” value in series [8] was “NE, 1000”. For the same compound, in series [14], the “increase in thymidine affinity relative to wild-type” value is listed as over 50 fold. In addition, the “increase in transport efficiency relative to wild-type” value in series [14] was “six-fold”. Also, the “Vmax of [3H]-thymidine uptake” value in series [14] (10 μM [3H]-thymidine) was 0.013 ± 0.002 pmol(10^7 cells)^−1s^−1. For the same compound, the Michaelis constant (Km) in series [14] (read-out: Km of [3H]-thymidine uptake, 10 μM [3H]-thymidine) was 22 ± 3 µM; in series [9] (read-out: Km, T1, bloodstream forms (BSF)), 1240 ± 310 µM; in series [15], 1240 ± 310 µM. In addition, in series [9] (10 μM thymidine, 5-30 min), the “rate of [3H]-thymidine transport” value is 0.0015 ± 0.0003 pmol(10^7 cells)^−1s^−1. Also, the inhibition constant Ki is 0.38 ± 0.07 µM in series [10] and 214 ± 51 µM in [11] (read-out: Ki for inhibition of inosine uptake, monophasic, n = 4). Further, the Vmax in series [15] was 0.067 ± 0.008 pmol (10^7 cells)^−1s^−1.
Regarding `Cc1c[nH]c(=O)[nH]c1=O` [Thymine], in series [8], the Ki is over 1000 µM. The “accumulation of radiolabeled permeant (in words)” value in series [16] is reported as “did not detectably accumulate”. In addition, the “effect” value in [9] is on record as “little or no effect”.
Take `O=c1cc[nH]c(=O)[nH]1` [Uracil]: the Michaelis-Menten constant (Km) is 0.46 ± 0.09 µM in series [8] (read-out: Km, U1, bold entry); 1.5 ± 0.3 µM in series [15]; 0.54 ± 0.11 µM in [18]; 0.66 ± 0.15 µM in [19] ([3H]-permeant, strain 5-FURes). Besides, the Ki in series [17] (read-out: Ki for inhibition of [3H]-uridine uptake, n = 3) is 1.6 ± 0.2 µM. Also, the “effect” value in series [9] is “failing to reach 50% inhibition even at 2.5 mM”. For the same compound, the Vmax in series [15] is on record as 0.27 ± 0.05 pmol (10^7 cells)^−1s^−1; in series [19] ([3H]-permeant, strain 5-FURes), 0.16 ± 0.02 pmol (10^7 cells)^−1s^−1. Moreover, the “reduction of [3H]-uracil transport by unlabeled uracil” value in series [18] (0.15 μM [3H]-uracil, 1 mM unlabeled uracil) is recorded as over 97%. In addition, the “rate of [3H]-uracil transport” value in [18] (0.15 μM [3H]-uracil, linear for at least 120 s) is given as 0.034 ± 0.002 pmol (10^7 cells)^−1s^−1. Moreover, the “Vmax of uracil transport” value in [18] (mean of six triplicate experiments) is reported as 0.14 ± 0.03 pmol × 10^7 cells^−1 × s^−1.
Consider `O=c1ccn([C@@H]2O[C@H](CO)[C@@H](O)[C@H]2O)c(=O)[nH]1` [Uridine], for which the Ki in series [8] was 33 ± 5 µM; in [19] (read-out: Ki for [3H]-uracil transport in 5-FURes, n = 3), about 10000 µM. In addition, the “rate of [3H]-uridine transport” value in series [17] (0-30 min) is listed as 0.0043 ± 0.0003 pmol(10^7 cells)^−1s^−1. The Km in series [15] and in series [18] was 9500 ± 2700 µM each time. Also, in series [15], the Vmax is listed as 16 ± 4 pmol (10^7 cells)^−1s^−1. In addition, the “inhibition of [3H]-uracil uptake” value in series [18] (10 mM of the nucleoside, 0.15 μM [3H]-uracil) is given as ~ 50%.
